Measurements published in ChEMBL document CHEMBL3785019, “Dihydropyrazole derivatives as telomerase inhibitors: Structure-based design, synthesis, SAR and anticancer evaluation in vitro and in vivo” (Eur J Med Chem, 2016).
Active and inactive are the calls of the source. The calls are words filed in the database; no cut-off is given here.

What was measured:
[1] = Cytotoxicity against human PC3 cells after 48 hrs by MTT assay; assay type: functional, cell-based, PC-3
Summary of the method: (§1)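 Tumor cells in log phase in RPMI 1640 + 10% FBS, seeded at 3×10^4 cells mL-1 and incubated 24 h (37 °C, 5% CO2). Test samples added at pre-set concentrations (6 wells each), doxorubicin as reference; 48 h exposure. MTT (2.5 mg·mL-1 in PBS) added for 4 h, formazan dissolved in DMSO, A570 read.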

[2] = tested on: Bcap37; assay: Cytotoxicity against human Bcap37 cells after 48 hrs by MTT assay; assay type: functional, cell-based; summary of the method: as §1
[3] = Cytotoxicity against human MGC803 cells after 48 hrs by MTT assay; assay type: functional, cell-based, MGC-803; summary of the method: as §1
[4] = tested on: HepG2; assay: Cytotoxicity against human HepG2 cells after 48 hrs by MTT assay; assay type: functional, cell-based; summary of the method: as §1
[5] = Cytotoxicity against human GES-1 cells after 48 hrs by MTT assay; assay type: cell-based; details: GES1, 48 h
Summary of the method: (§2)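 Human normal gastric mucosa GES-1 and liver L-02 cells; MTT assay; IC50 expressed in mM as mean of triplicate experiments.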

[6] = Cytotoxicity against human L02 cells after 48 hrs by MTT assay; assay type: cell-based; details: L02, 48 h; summary of the method: as §2
[7] = tested on: CCRF S-180; assay: Antitumor activity against mouse S180 cells xenografted in Kunming mouse assessed as tumor weight at 60 mg/kg/day, QD administered via oral gavage for 10 consecutive days (reference value: 1.98 +/- 0.22g); assay type: functional
Summary of the method: (§3)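 Kunming mice (20 ± 2 g) inoculated subcutaneously in right front armpit with seven-day-old ascites (0.2 ml, 2 × 10^6 cells). 24 h later randomized, 10 per group; oral gavage 60 mg/kg/day or normal saline (10 mL/kg) once daily for ten days. Sacrificed day 11; tumors and mice weighed. Inhibition rate = (Wcontrol − Wtreated)/Wcontrol × 100%.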

[8] = tested on: CCRF S-180; assay: Antitumor activity against mouse S180 cells xenografted in Kunming mouse assessed as inhibition of tumor growth at 60 mg/kg/day, QD administered via oral gavage for 10 consecutive days; assay type: functional; details: CCRF S-180, po, read-out: TGI; summary of the method: as §3
[9] = tested on: HepG2; assay: Antitumor activity against human HepG2 cells xenografted in Kunming mouse assessed as inhibition of tumor growth at 60 mg/kg/day, QD administered via oral gavage for 10 consecutive days; assay type: functional; details: read-out: TGI; summary of the method: as §3
[10] = tested on: Mus musculus; assay: Toxicity in mouse S180 cells xenografted Kunming mouse assessed as body weight at 60 mg/kg/day, QD administered via oral gavage for 10 consecutive days measured on day 11 (reference value: 23.84 +/- 2.11g); assay type: organism-based, CCRF S-180; details: in vivo; summary of the method: as §3
[11] = tested on: Mus musculus; assay: Toxicity in human HepG2 cells xenografted Kunming mouse assessed as body weight at 60 mg/kg/day, QD administered via oral gavage for 10 consecutive days measured on day 11 (reference value: 25 +/- 1.65g); assay type: organism-based; details: in vivo; summary of the method: as §3
[12] = tested on: Mus musculus; assay: Toxicity in Kunming mouse xenografted with mouse EAC cells assessed as body weight at 60 mg/kg/day, QD administered via oral gavage for 10 consecutive days measured on day 11 (reference value: 19.52 +/- 1.17g); assay type: organism-based, Ehrlich; details: in vivo
[13] = Antitumor activity against mouse EAC cells xenografted in Kunming mouse assessed as survival time at 60 mg/kg/day, QD administered via oral gavage for 10 consecutive days days (reference value: 16.6 +/- 2.02days); assay type: functional, Ehrlich
Summary of the method: (§4)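 EAC cells were grown in RPMI-1640 with 10% heat-inactivated FBS and were kept as ascites by passaging 0.2 mL (2 × 10^6 cells) between mice. Kunming mice weighing 20 ± 2 g were used. Survival was followed by mortality. Mean survival time is the sum of each mouse's survival days divided by the number of mice. %ILS is the […].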

[14] = Antitumor activity against mouse EAC cells xenografted in Kunming mouse assessed as prolongation of survival time at 60 mg/kg/day, QD administered via oral gavage for 10 consecutive days days relative to untreated control; assay type: functional; details: Ehrlich; summary of the method: as §4
[15] = molecular target: T1, Telomerase reverse transcriptase (Homo sapiens, UniProt O14746); assay: Inhibition of telomerase in human MGC-803 cells after 24 hrs by TRAP-PCR-ELISA assay; assay type: cell-based
T1 sequence (O14746 whole entry): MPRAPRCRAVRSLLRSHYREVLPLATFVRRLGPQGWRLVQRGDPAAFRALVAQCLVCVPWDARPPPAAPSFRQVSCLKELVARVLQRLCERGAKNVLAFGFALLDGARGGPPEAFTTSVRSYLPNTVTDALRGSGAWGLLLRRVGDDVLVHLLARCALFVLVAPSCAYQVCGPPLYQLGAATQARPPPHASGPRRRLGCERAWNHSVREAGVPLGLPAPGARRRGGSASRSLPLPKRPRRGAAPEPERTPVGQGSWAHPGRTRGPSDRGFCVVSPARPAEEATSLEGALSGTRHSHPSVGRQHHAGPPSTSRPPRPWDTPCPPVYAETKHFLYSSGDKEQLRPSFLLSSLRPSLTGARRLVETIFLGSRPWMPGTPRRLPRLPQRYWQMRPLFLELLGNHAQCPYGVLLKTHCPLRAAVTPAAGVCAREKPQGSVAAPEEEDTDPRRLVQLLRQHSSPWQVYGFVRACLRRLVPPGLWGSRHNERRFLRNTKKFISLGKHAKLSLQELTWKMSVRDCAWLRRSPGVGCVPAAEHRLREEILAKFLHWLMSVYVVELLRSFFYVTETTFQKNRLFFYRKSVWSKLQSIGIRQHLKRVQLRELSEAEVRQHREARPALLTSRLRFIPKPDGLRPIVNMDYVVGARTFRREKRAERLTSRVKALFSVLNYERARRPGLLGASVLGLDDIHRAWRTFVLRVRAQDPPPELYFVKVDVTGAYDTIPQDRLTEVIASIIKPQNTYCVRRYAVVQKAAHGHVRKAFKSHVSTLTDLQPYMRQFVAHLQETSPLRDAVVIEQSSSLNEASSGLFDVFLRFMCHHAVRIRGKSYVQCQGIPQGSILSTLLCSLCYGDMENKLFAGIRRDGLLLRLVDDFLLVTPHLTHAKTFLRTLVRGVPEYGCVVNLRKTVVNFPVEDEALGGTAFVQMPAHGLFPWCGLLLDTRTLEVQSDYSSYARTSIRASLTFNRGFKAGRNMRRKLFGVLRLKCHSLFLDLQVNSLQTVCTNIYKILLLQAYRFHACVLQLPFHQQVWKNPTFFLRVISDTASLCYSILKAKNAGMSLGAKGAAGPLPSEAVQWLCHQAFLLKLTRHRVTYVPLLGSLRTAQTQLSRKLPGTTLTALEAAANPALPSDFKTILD
Summary of the method: (§5)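 Cells lysed in RIPA on ice for 30 min; extract incubated with TRAP mix at 25 °C for 30 min, then 35 PCR cycles. Products hybridized to DIG probe, captured on streptavidin, detected with peroxidase anti-DIG at 490 nm; mean±SD.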

[16] = tested on: HepG2; assay: Antitumor activity against human HepG2 cells xenografted in Kunming mouse assessed as tumor weight at 60 mg/kg/day, QD administered via oral gavage for 10 consecutive days (reference value: 1.93 +/- 0.20g)
[17] = molecular target: T1, Telomerase reverse transcriptase; assay: Inhibition of telomerase in human MGC-803 cells upto 60 uM after 24 hrs by TRAP-PCR-ELISA assay; assay type: cell-based; summary of the method: as §5
[18] = tested on: Rattus norvegicus; assay: Antitumor activity against DEN induced Sprague-Dawley rat hepatic tumor assessed as improvement of pathological changes at 50 mg/kg, po qd for 10 consecutive weeks by HE-staining based microscopic analysis; assay type: functional, organism-based
Summary of the method: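 Male SD rats (120~160 g) gavaged with DEN 8 mg/kg once daily, 6 days/week; DEN continued to week 16. From week 10, compound given orally at 50 mg·kg-1 once daily for 10 consecutive weeks; n = 12 per group. Similar parts of left liver lobe fixed in 4% polyformaldehyde, paraffin-embedded, sectioned, HE stained; histopathology viewed at ×200.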

[19] = Homo sapiens, PC-3, 48 h, read-out: IC50
[20] = Homo sapiens, Bcap37, 48 h, read-out: IC50
[21] = Homo sapiens, MGC-803, 48 h, read-out: IC50
[22] = Homo sapiens, HepG2, 48 h, read-out: IC50

| IC50 [15] [µM] | SMILES | IC50 [1, 19] [µM] | IC50 [2, 20] [µM] | IC50 [3, 21] [µM] | IC50 [4, 22] [µM] | further results |
| --- | --- | --- | --- | --- | --- | --- |
|  | O=C(CN1CCC(O)CC1)N1N=C(c2cc3ccccc3oc2=O)CC1c1ccccc1 (centres undefined) |  |  |  |  | IC50 ([1]; pc-3): Not Active; IC50 ([2]; bcap37): Not Active; IC50 ([3]; mgc-803): Not Active; IC50 ([4]; hepg2): Not Active; inhibition [17]: inactive |
| 6.77 | CC1=NN(C(=O)CN2CCN(C(=O)OC(C)(C)C)CC2)C(c2ccccc2O)C1 (centres undefined) | 3.44 | 6.74 | 17.6 | 5 |  |
| 6.2 | CC(=O)Oc1ccccc1C1CC(C)=NN1C(=O)CN1CCCCC1C (centres undefined) | 11.1 | 17.9 | 5.14 |  | IC50 ([4]; hepg2): Not Active |
| 8.4 | COc1ccccc1C1CC(C)=NN1C(=O)CN1CCC(OC)CC1 (centres undefined) | 27.2 | 18.8 | 9.55 | 22 |  |
| 3.3 | O=C(CN1CCSCC1)N1N=C(c2cc3ccccc3oc2=O)CC1c1ccccc1 (centres undefined) | 4 | 8.2 | 10.3 | 8.96 |  |
| 31.2 | NC(=O)C1CCN(CC(=O)N2N=C(c3cc4ccccc4oc3=O)CC2c2ccccc2)CC1 (centres undefined) | 8.31 | 18.5 | 21.5 | 19.3 |  |
| 5.69 | CC(=O)Oc1ccccc1C1CC(C)=NN1C(=O)CN1CCC(O)CC1 (centres undefined) | 25.6 | 9.8 | 3.51 | 12.3 | IC50 [5]: 2510 µM; IC50 [6]: 2230 µM |
| 4.77 | CCCCCCN(CCCCCC)CC(=O)N1N=C(c2cc3ccccc3oc2=O)CC1c1ccccc1C(F)(F)F (centres undefined) | 6.03 | 12.2 | 6.87 | 12 |  |
| 5.44 | CC1=NN(C(=O)CN2CCCC2)C(c2ccccc2O)C1 (centres undefined) | 6.67 | 5.35 | 17.9 | 5.54 |  |
| 11 | COc1ccccc1C1CC(C)=NN1C(=O)C[N+]1(C)CCCC1 (centres undefined) | 11.2 | 9.98 | 12.2 | 32.2 |  |
| 14.2 | COc1ccccc1C1CC(C)=NN1C(=O)CN(C(C)C)C(C)C (centres undefined) | 5.2 | 34.2 | 21.5 | 8.4 |  |
| 18.1 | CCC(=O)N1N=C(C)CC1c1cc(Br)cc(Br)c1O (centres undefined) | 28.6 | 40.1 | 38.6 | 41.4 |  |
|  | CCN(CC)CC(=O)N1N=C(C)CC1c1ccccc1OC(C)=O (centres undefined) | 51.2 | 44.2 | 29.5 | 33.2 | inhibition [17]: inactive |
|  | CC1=NN(S(=O)(=O)c2ccc(C)cc2)C(c2cc(Br)cc(Br)c2O)C1 (centres undefined) | 51.2 |  |  |  | IC50 ([2]; bcap37): Not Active; IC50 ([3]; mgc-803): Not Active; IC50 ([4]; hepg2): Not Active; inhibition [17]: inactive |
| 31.3 | O=c1oc2ccccc2cc1C1=NN(S(=O)(=O)c2ccc([N+](=O)[O-])cc2)C(c2ccccc2)C1 (centres undefined) | 46.6 | 37 | 41.2 |  | IC50 ([4]; hepg2): Not Active |
| 6.3 | CC(=O)Oc1ccccc1C1CC(C)=NN1C(=O)CN1CCCC1 (centres undefined) | 6.21 | 5.21 | 6.51 | 5.09 |  |
| 5.57 | CCN(CC)CC(=O)N1N=C(c2cc3ccccc3oc2=O)CC1c1ccccc1 (centres undefined) | 6.41 | 3.5 | 8.52 | 11.4 |  |
| 13.1 | O=C(c1ccccc1Cl)N1N=C(c2cc3ccccc3oc2=O)CC1c1ccccc1 (centres undefined) | 6.37 | 9.3 | 6.64 | 5.44 |  |
| 2.27 | O=C(CCl)N1N=C(c2cc3ccccc3oc2=O)CC1c1ccccc1 (centres undefined) | 2.98 | 26.7 | 2.02 | 2.98 | IC50 [5]: 2110 µM; IC50 [6]: 1280 µM |
| 2.1 | CC1=NN(C(=O)CN2CCN(C)CC2)C(c2ccccc2O)C1 (centres undefined) | 11.8 | 6.21 | 7.85 |  | IC50 ([4]; hepg2): Not Active |
| 3.52 | CC(C)NCC(=O)N1N=C(c2cc3ccccc3oc2=O)CC1c1ccccc1 (centres undefined) | 1.87 | 2.21 | 10.3 | 6 |  |
| 9.32 | CCCNCC(=O)N1N=C(c2cc3ccccc3oc2=O)CC1c1ccccc1 (centres undefined) | 7.27 | 25.2 | 4.88 | 10.8 |  |
| 57.8 | O=C(CN1CCC(Cl)CC1)N1N=C(c2cc3ccccc3oc2=O)CC1c1ccccc1 (centres undefined) |  | 24.2 |  |  | IC50 ([1]; pc-3): Not Active; IC50 ([3]; mgc-803): Not Active; IC50 ([4]; hepg2): Not Active |
| 1.27 | CC(=O)Oc1ccccc1C1CC(C)=NN1C(=O)CCl (centres undefined) | 3.58 | 6.81 | 3.01 | 2.52 | IC50 [5]: 1840 µM; IC50 [6]: 2530 µM |
| 3.63 | CCC(=O)N1N=C(c2cc3ccccc3oc2=O)CC1c1ccccc1 (centres undefined) | 4.37 | 46.3 | 5.3 | 9.61 |  |

| SMILES | IC50 [15] [µM] | IC50 [1, 19] [µM] | IC50 [2, 20] [µM] | IC50 [3, 21] [µM] | IC50 [4, 22] [µM] | further results |
| --- | --- | --- | --- | --- | --- | --- |
| CC1=NN(C(=O)CN2CCCCC2)C(c2ccccc2O)C1 (centres undefined) | 4.63 | 5.89 | 33.1 | 4.31 | 3.02 | IC50 [5]: 1290 µM; IC50 [6]: 1800 µM; Activity [7]: 1.1 g; inhibition in vivo at 60 mg/kg/day [8]: 44.4%; inhibition in vivo at 60 mg/kg/day [9]: 39.4%; Activity [10]: 24.89 g; Activity [11]: 26 g; Activity [12]: 19.3 g; Survival [13]: 23.41 days; survival at 60 mg/kg/day [14]: 41%; Activity [16]: 1.17 g |
| CCCCN(CCCC)CC(=O)N1N=C(c2cc3ccccc3oc2=O)CC1c1ccccc1 (centres undefined) | 0.98 | 4.87 | 3.37 | 2.96 | 2.45 | IC50 [5]: 1640 µM; IC50 [6]: 1620 µM; Activity [7]: 1.01 g; inhibition in vivo at 60 mg/kg/day [8]: 48.9%; inhibition in vivo at 60 mg/kg/day [9]: 46.1%; Activity [10]: 24.64 g; Activity [11]: 27.11 g; Activity [12]: 19.6 g; Survival [13]: 23.89 days; survival at 60 mg/kg/day [14]: 43.9%; Activity [18]: Active; Activity [16]: 1.04 g |
